Assay [1] has as its target T1, Prostaglandin D2 receptor 2 (Homo sapiens, UniProt Q9Y5Y4).
T1 sequence (Q9Y5Y4 whole entry): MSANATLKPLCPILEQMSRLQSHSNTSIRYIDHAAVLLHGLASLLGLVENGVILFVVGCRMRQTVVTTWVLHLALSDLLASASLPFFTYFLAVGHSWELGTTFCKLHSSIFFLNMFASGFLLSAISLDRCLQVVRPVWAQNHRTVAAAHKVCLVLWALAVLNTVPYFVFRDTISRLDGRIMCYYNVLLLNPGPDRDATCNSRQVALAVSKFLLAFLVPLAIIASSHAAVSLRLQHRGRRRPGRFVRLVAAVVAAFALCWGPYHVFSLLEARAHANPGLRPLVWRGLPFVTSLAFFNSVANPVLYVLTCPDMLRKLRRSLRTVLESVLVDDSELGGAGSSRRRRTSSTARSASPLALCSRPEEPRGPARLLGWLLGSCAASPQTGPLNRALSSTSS
The assay is described as follows: Displacement of [3H]PGD2 from recombinant human CRTH2 receptor expressed in HEK293 cell membranes after 90 mins by scintillation counting analysis in presence of human serum albumin. In outline: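 Same hCRTH2 HEK293 membrane [3H]PGD2 (2.5 nM) displacement, 90 min at room temperature, with 0.5% human serum albumin added to the assay buffer; scintillation counting.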
(In general: In a radioligand displacement assay an active substance lowers the binding of a labelled ligand.)

The target of assay [2] is T2, Prostaglandin D2 receptor 2 (Rattus norvegicus) (UniProt Q6XKD3).
T2 sequence (whole entry): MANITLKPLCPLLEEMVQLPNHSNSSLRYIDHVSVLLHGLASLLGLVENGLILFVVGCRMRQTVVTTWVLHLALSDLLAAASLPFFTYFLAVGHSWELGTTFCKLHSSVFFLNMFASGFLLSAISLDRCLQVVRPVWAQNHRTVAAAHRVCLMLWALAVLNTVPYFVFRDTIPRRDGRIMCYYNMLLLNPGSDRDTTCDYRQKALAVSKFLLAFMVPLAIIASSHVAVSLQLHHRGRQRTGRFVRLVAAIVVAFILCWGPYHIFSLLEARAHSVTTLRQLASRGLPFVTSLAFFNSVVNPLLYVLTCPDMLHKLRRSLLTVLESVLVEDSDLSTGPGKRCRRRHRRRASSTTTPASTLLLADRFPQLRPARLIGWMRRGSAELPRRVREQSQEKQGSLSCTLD
The assay is described as follows: Antagonist activity at rat CRTH2 receptor assessed as inhibition of calcium flux by cell-based FLIPR assay. Type of assay: functional.

The target of assay [3] is T3, Prostaglandin E2 receptor EP4 subtype (Homo sapiens, UniProt P35408). The assay is described as follows: Displacement of [3H]PGE2 from recombinant human prostanoid EP4 receptor expressed in HEK293 cell membranes after 90 mins by scintillation counting analysis.
T3 sequence (P35408 whole entry): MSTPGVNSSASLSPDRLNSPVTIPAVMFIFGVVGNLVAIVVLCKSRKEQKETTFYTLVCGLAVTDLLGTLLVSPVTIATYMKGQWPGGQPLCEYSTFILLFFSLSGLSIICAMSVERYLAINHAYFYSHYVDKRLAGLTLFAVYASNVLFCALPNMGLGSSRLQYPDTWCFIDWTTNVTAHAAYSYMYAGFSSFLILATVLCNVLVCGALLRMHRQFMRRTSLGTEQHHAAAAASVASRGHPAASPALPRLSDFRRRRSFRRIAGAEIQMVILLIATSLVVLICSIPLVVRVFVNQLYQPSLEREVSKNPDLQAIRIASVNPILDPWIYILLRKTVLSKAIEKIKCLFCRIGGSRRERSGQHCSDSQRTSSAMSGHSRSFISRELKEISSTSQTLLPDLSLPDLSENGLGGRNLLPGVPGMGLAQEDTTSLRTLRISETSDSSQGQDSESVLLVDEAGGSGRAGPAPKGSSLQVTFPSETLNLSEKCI
Assay [4] addresses T4, Prostaglandin G/H synthase 1 (Ovis aries, UniProt P05979).
T4 sequence (P05979 whole entry): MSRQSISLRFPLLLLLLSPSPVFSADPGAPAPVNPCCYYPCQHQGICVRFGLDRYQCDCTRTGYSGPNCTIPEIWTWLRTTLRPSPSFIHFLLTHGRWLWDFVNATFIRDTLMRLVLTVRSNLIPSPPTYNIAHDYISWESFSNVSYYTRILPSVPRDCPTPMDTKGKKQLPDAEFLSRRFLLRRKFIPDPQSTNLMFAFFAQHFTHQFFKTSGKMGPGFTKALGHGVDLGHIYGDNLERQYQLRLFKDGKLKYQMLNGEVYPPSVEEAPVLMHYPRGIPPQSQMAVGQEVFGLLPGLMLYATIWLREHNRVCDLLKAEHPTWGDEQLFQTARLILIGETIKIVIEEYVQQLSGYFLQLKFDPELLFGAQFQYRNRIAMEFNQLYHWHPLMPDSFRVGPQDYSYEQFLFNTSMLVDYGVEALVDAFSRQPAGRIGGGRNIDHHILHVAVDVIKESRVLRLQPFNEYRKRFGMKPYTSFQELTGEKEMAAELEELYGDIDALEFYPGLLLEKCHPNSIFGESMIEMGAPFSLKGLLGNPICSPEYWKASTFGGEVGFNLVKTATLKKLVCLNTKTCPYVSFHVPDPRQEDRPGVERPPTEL
The assay can be described thus: Antagonist activity at ovine COX-1.

The target of assay [5] is T5, Prostaglandin D2 receptor (Homo sapiens, UniProt Q13258).
T5 sequence (Q13258 whole entry): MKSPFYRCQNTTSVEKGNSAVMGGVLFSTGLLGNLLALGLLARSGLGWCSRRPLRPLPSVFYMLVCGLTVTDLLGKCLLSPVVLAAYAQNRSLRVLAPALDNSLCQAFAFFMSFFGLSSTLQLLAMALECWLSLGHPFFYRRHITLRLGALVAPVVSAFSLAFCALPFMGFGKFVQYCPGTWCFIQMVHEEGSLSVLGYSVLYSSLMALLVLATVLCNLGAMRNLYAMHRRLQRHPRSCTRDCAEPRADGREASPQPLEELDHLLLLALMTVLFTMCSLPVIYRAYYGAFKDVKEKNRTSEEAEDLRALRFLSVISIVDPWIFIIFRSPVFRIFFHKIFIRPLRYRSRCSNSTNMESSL
The assay is described as follows: Displacement of [3H]PGD2 from recombinant human prostanoid DP1 receptor expressed in CHO cells after 90 mins by scintillation counting analysis. Type of assay: cell-based. In outline:
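Competitive binding with CHO cells stably expressing high levels of recombinant hDP1, using [3H]PGD2 as ligand; IC50 reported.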

Assay [6] concerns the target T3, Prostaglandin E2 receptor EP4 subtype. The assay is described as follows: Inhibition of beta-arrestin binding to recombinant human prostanoid EP4 receptor expressed in HEK293 cell membranes by beta-lactamase complementation assay.
The target of assay [7] is T1, Prostaglandin D2 receptor 2. The assay is described as follows: Antagonist activity at human CRTH2 receptor expressed in HEK293 cells assessed as inhibition of PGD2-induced calcium flux after 5 mins by FLIPR assay. Type of assay: functional, cell-based. In outline:
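HEK-293 cells stably expressing hCRTh2 were loaded with 4 μM Fluo-4 AM for 40 min at 37 °C in HBSS/20 mM HEPES pH 7.2. Compound was added 5 min before 50 nM PGD2 (final) in buffer with 0.05% BSA. Peak fluorescence was normalised to no-antagonist control after baseline subtraction; IC50 from four-parameter fit.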
On the technique in general: Calcium flux is commonly read through the fluorescence of an indicator in the cells.

In the next assay the target is T6, Thromboxane A2 receptor (Homo sapiens, UniProt P21731).
T6 sequence (P21731 whole entry): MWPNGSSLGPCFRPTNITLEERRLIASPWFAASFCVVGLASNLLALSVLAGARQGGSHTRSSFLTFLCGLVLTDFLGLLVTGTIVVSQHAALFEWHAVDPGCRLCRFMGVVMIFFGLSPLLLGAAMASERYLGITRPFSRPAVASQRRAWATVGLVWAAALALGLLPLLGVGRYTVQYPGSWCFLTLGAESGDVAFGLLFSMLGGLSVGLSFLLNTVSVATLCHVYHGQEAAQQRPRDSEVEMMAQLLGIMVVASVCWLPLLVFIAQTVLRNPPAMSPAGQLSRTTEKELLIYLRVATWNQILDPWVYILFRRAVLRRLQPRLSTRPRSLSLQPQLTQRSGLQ
The assay is described as follows: Antagonist activity at human prostanoid TP2 receptor expressed in HEK293 cells assessed as inhibition of calcium flux after 30 to 40 mins by FLIPR assay. Type of assay: functional, cell-based.

In general, IC50 refers to the concentration that inhibits the measured activity by half.

Activity calls are given as the source filed them. The rule behind the calls is not given here.

With `O=C(O)Cn1c2c(c3cc(F)cc(Cl)c31)CN(C(=O)c1cccc3ccccc13)CC2`, the IC50 in assay [1] is 0.53 µM; in assay [3] it was above 10 µM; in assay [4], above 10 µM; in assay [5] it was 0.31 µM; in assay [6] it was above 10 µM; in assay [7], 0.66 µM. In addition, the IC50 on Thromboxane A2 receptor was above 25 µM. In addition, the inhibition entry in assay [2] was “Active”.
Regarding `O=C(O)Cn1c2c(c3cc(C(F)(F)F)ccc31)CN(C(=O)c1cccc3ccccc13)CC2`, the IC50 in assay [1] was 0.07 µM; in assay [3] it was above 10 µM; in assay [4], above 10 µM; in assay [5], 2.2 µM; in assay [6], above 10 µM; in assay [7], 0.02 µM. Besides, the IC50 on Thromboxane A2 receptor was above 25 µM. In assay [2], the inhibition entry was “Active”.
Turning to `O=C(O)Cn1c2c(c3cc(F)ccc31)CN(C(=O)Cc1cccc3ccccc13)CC2`, the IC50 was 0.18 µM in assay [1]; above 10 µM in assay [3]; above 10 µM in assay [4]; above 10 µM in assay [5]; above 10 µM in assay [6]; 0.07 µM in assay [7]. The IC50 on Thromboxane A2 receptor is above 25 µM. The inhibition result in assay [2] was “Active”.
Take `O=C(O)Cn1c2c(c3cc(F)ccc31)CN(C(=O)CCc1cccc3ccccc13)CC2`: the IC50 in assay [1] was 0.03 µM; in assay [3], above 10 µM; in assay [4], above 10 µM; in assay [5], above 10 µM; in assay [6], above 10 µM; in assay [7], 0.065 µM. Also, the IC50 on Thromboxane A2 receptor is above 25 µM. Also, the inhibition result in assay [2] is “Active”.

For the origin of these results see ChEMBL document CHEMBL2385063, “Identification of 2-(2-(1-naphthoyl)-8-fluoro-3,4-dihydro-1H-pyrido[4,3-b]indol-5(2H)-yl)acetic acid (setipiprant/ACT-129968), a potent, selective, and orally bioavailable chemoattractant receptor-homologous molecule expressed on Th2 cells (CRTH2) antagonist” (J Med Chem, 2013).
